Experimental data published in ChEMBL document CHEMBL4406852, “Combating fluconazole-resistant fungi with novel β-azole-phenylacetone derivatives” (Eur J Med Chem, 2019).
≈ marks a conversion by molar mass, not a printed value.

Key:
Candida albicans [1] = test: Antifungal activity against fluconazole-resistant Candida albicans CaR assessed as reduction in fungal growth incubated for 24 hrs by serial dilution method; type: functional
Procedure, shortened: (§1)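 Fluconazole-resistant C. albicans clinical isolates (17# and CaR from AIDS patients; 632, 901, 904 from clinic) tested by CLSI broth dilution MIC in RPMI 1640 buffered to pH 7.0 with MOPS. Compounds dissolved in DMSO, serially diluted to final 0.03–16 or 0.125–64 μg/mL; inoculum 1–5 × 10^3 CFU/mL; 35 °C, 24 h. MIC = lowest concentration inhibiting visible growth; fluconazole and itraconazole as controls.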

Candida albicans [2] = test: Antifungal activity against Candida albicans SC5314 assessed as reduction in fungal growth incubated for 24 hrs by serial dilution method; type: functional; settings: SC5314, 24 h
Procedure, shortened: (§2)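 MIC by CLSI broth microdilution in RPMI 1640 buffered to pH 7.0 with MOPS. Compounds dissolved in DMSO and serially diluted to final 0.03–16 or 0.125–64 µg/mL. Inoculum 1–5 × 10^3 CFU/mL. Incubation 35 °C, 24 h. Drug-free growth and fungus-free blank controls. MIC is the lowest concentration preventing visible growth.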

Candida albicans [3] = test: Antifungal activity against Candida albicans GIM 2.194 assessed as reduction in fungal growth incubated for 24 hrs by serial dilution method; type: functional; settings: GIM 2.194, 24 h; procedure, shortened: as §2
Candida tropicalis = test: Antifungal activity against Candida tropicalis GIM 2.183 assessed as reduction in fungal growth incubated for 24 hrs by serial dilution method; type: functional; settings: GIM 2.183, 24 h; procedure, shortened: as §2
Nakaseomyces glabratus = test: Antifungal activity against Candida glabrata assessed as reduction in fungal growth incubated for 24 hrs by serial dilution method; type: functional; procedure, shortened: as §2
Candida parapsilosis = test: Antifungal activity against Candida parapsilosis GIM 2.190 assessed as reduction in fungal growth incubated for 24 hrs by serial dilution method; type: functional; settings: Lodderomyces parapsilosis, GIM 2.190, 24 h; procedure, shortened: as §2
Candida albicans [4] = test: Antifungal activity against fluconazole-resistant Candida albicans 17 assessed as reduction in fungal growth incubated for 24 hrs by serial dilution method; type: functional; settings: Candida albicans, 17, 24 h; procedure, shortened: as §1
Candida albicans [5] = test: Antifungal activity against fluconazole-resistant Candida albicans 632 assessed as reduction in fungal growth incubated for 24 hrs by serial dilution method; type: functional; settings: Candida albicans, 632, 24 h; procedure, shortened: as §1
Candida albicans [6] = test: Antifungal activity against fluconazole-resistant Candida albicans 901 assessed as reduction in fungal growth incubated for 24 hrs by serial dilution method; type: functional; settings: Candida albicans, 901, 24 h; procedure, shortened: as §1
Candida albicans [7] = test: Antifungal activity against fluconazole-resistant Candida albicans 904 assessed as reduction in fungal growth incubated for 24 hrs by serial dilution method; type: functional; settings: Candida albicans, 904, 24 h; procedure, shortened: as §1
[8] = Cytotoxicity against human A549 cells assessed as cell survival at 0.08 uM/l incubated for 24 hrs by MTT assay relative to control; type: cell-based; settings: read-out: Activity
Procedure, shortened: (§3)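 A549 cells were seeded at 3000 per well in RPMI 1640 and held 16 h at 37 °C, 5% CO2. Medium was then replaced with medium holding DMSO-dissolved compound at final 0.08, 0.4, 2.0 or 10 µM/L and incubated 24 h. MTT was added for 4 h and absorbance read at 490 nm to give survival.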

[9] = Cytotoxicity against human A549 cells assessed as cell survival at 0.4 uM/l incubated for 24 hrs by MTT assay relative to control; type: cell-based; settings: read-out: Activity; procedure, shortened: as §3
[10] = Cytotoxicity against human A549 cells assessed as cell survival at 2 uM/l incubated for 24 hrs by MTT assay relative to control; type: cell-based; settings: read-out: Activity; procedure, shortened: as §3
[11] = Cytotoxicity against human A549 cells assessed as cell survival at 10 uM/l incubated for 24 hrs by MTT assay relative to control; type: cell-based; settings: read-out: Activity; procedure, shortened: as §3
[12] = target: T1, Lanosterol 14-alpha demethylase (Candida albicans (strain SC5314 / ATCC MYA-2876) (Yeast), UniProt P10613); test: Inhibition of Candida albicans CYP51 assessed as increase in lanosterol level at 0.015 ug/ml incubated for 18 hrs by GC/MS analysis relative to control; parameters: scale not given: the % may be the effect or the level left
T1 sequence (P10613 whole entry): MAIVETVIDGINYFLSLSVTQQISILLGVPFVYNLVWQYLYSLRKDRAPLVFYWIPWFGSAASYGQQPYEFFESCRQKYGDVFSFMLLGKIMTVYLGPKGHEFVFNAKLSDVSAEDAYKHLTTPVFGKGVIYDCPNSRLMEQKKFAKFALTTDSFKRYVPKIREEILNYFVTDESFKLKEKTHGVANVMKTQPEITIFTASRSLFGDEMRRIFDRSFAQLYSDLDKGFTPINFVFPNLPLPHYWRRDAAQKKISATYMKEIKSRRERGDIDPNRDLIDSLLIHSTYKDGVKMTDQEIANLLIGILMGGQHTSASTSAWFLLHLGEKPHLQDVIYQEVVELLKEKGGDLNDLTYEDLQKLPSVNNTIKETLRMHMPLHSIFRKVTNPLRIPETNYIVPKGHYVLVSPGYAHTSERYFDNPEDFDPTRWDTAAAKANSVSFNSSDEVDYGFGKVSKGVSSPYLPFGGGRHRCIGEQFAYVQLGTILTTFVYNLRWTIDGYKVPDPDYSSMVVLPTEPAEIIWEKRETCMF
Procedure, shortened: (§4)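 C. albicans SC5314 was grown in RPMI 1640 with 0.015 µg/mL compound, or fluconazole 0.25 µg/mL, about 18 h at 30 °C with shaking at 200 rpm. Cells were pelleted and washed with PBS, then saponified 60 min at 80 °C in ethanol/pyrogallol/60% KOH. Nonsaponifiable sterols were extracted three times with heptane and analysed by GC-MS.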

[13] = target: T1, Lanosterol 14-alpha demethylase; test: Inhibition of Candida albicans CYP51 assessed as ergosterol level at 0.015 ug/ml incubated for 18 hrs by GC/MS analysis (reference value: 100%); parameters: scale not given: the % may be the effect or the level left; procedure, shortened: as §4
[14] = target: T1, Lanosterol 14-alpha demethylase; test: Inhibition of Candida albicans CYP51 assessed as increase in eburicol level at 0.015 ug/ml incubated for 18 hrs by GC/MS analysis relative to control; parameters: scale not given: the % may be the effect or the level left; procedure, shortened: as §4
[15] = target: T1, Lanosterol 14-alpha demethylase; test: Inhibition of Candida albicans CYP51 assessed as increase in 14alpha-methyl ergosta-8,24(28)-dien-3beta,6alpha-diol level at 0.015 ug/ml incubated for 18 hrs by GC/MS analysis relative to control; parameters: scale not given: the % may be the effect or the level left; procedure, shortened: as §4
[16] = target: T1, Lanosterol 14-alpha demethylase; test: Inhibition of Candida albicans CYP51 assessed as increase in sterol level at 0.015 ug/ml incubated for 18 hrs by GC/MS analysis relative to control; parameters: scale not given: the % may be the effect or the level left; procedure, shortened: as §4
[17] = target: T1, Lanosterol 14-alpha demethylase; test: Inhibition of Candida albicans CYP51 assessed as increase in lanosterol level at 0.25 ug/ml incubated for 18 hrs by GC/MS analysis relative to control; parameters: scale not given: the % may be the effect or the level left
Procedure, shortened: (§5)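 Candida albicans SC5314 grown in RPMI 1640 with agitation (200 rpm) for ~18 h at 30 °C, with 0.25 µg/mL fluconazole as a comparator alongside the test compound. Cells were pelleted (3000g, 10 min), PBS-washed thrice, and saponified 60 min at 80 °C in ethanol, ethanolic pyrogallol and 60% KOH. Nonsaponifiable sterols were extracted thrice with heptane and profiled by GC-MS.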

[18] = target: T1, Lanosterol 14-alpha demethylase; test: Inhibition of Candida albicans CYP51 assessed as ergosterol level at 0.25 ug/ml incubated for 18 hrs by GC/MS analysis (reference value: 100%); parameters: scale not given: the % may be the effect or the level left; procedure, shortened: as §5
[19] = target: T1, Lanosterol 14-alpha demethylase; test: Inhibition of Candida albicans CYP51 assessed as increase in eburicol level at 0.25 ug/ml incubated for 18 hrs by GC/MS analysis relative to control; parameters: scale not given: the % may be the effect or the level left; procedure, shortened: as §5
[20] = target: T1, Lanosterol 14-alpha demethylase; test: Inhibition of Candida albicans CYP51 assessed as increase in 14alpha-methyl ergosta-8,24(28)-dien-3beta,6alpha-diol level at 0.25 ug/ml incubated for 18 hrs by GC/MS analysis relative to control; parameters: scale not given: the % may be the effect or the level left; procedure, shortened: as §5
[21] = target: T1, Lanosterol 14-alpha demethylase; test: Inhibition of Candida albicans CYP51 assessed as increase in sterol level at 0.25 ug/ml incubated for 18 hrs by GC/MS analysis relative to control; parameters: scale not given: the % may be the effect or the level left; procedure, shortened: as §5

Row | SMILES | MIC (Candida albicans [1]) [µg/mL] | MIC (Candida albicans [2]) [µg/mL] | MIC (Candida albicans [3]) [µg/mL] | MIC (Candida tropicalis) [µg/mL] | MIC (Nakaseomyces glabratus) [µg/mL] | MIC (Candida parapsilosis) [µg/mL] | MIC (Candida albicans [4]) [µg/mL] | MIC (Candida albicans [5]) [µg/mL] | MIC (Candida albicans [6]) [µg/mL] | MIC (Candida albicans [7]) [µg/mL] | viability at 24 h, 0.08 µM [8] [%] | viability at 24 h, 0.4 µM [9] [%] | viability at 24 h, 2 µM [10] [%] | viability at 24 h, 10 µM [11] [%] | other results
1 | O=C(NC(Cn1ccnc1)C(=O)c1ccccc1F)c1ccc(-c2ccccc2)cc1 (stereo not given) | 1 (≈ 2.42 µM) | 0.125 (≈ 0.302 µM) | 0.125 (≈ 0.302 µM) | 1 (≈ 2.42 µM) | 2 (≈ 4.84 µM) | 0.125 (≈ 0.302 µM) | 8 (≈ 19.3 µM) | 0.5 (≈ 1.21 µM) | 0.25 (≈ 0.605 µM) | < 0.125 | 100 | 100 | 100 | 100 | 
2 | O=C(NC(Cn1ccnc1)C(=O)c1cccc(Cl)c1)c1ccc(-c2ccccc2)cc1 (stereo not given) | > 64 | 0.03 (≈ 0.0698 µM) | 0.06 (≈ 0.14 µM) | 0.03 (≈ 0.0698 µM) | 0.125 (≈ 0.291 µM) | 0.125 (≈ 0.291 µM) | > 64 | 4 (≈ 9.3 µM) | 1 (≈ 2.33 µM) | 4 (≈ 9.3 µM) | 100 | 97.4 | 97.2 | 96.3 | 
3 | O=C(NC(Cn1ccnc1)C(=O)c1ccc(F)cc1)c1ccc(-c2ccccc2)cc1F (stereo not given) | 2 (≈ 4.64 µM) | 0.06 (≈ 0.139 µM) | 0.25 (≈ 0.579 µM) | 0.125 (≈ 0.29 µM) | 0.125 (≈ 0.29 µM) | 0.125 (≈ 0.29 µM) | 2 (≈ 4.64 µM) | > 64 | > 64 | 8 (≈ 18.5 µM) | 100 | 100 | 100 | 86.8 | 
4 | Cc1ccc(C(=O)C(Cn2ccnc2)NC(=O)c2ccc(-c3ccccc3)c(F)c2)cc1 (stereo not given) | 1 (≈ 2.34 µM) | 0.03 (≈ 0.0702 µM) | 0.06 (≈ 0.14 µM) | 0.03 (≈ 0.0702 µM) | 0.125 (≈ 0.292 µM) | 0.125 (≈ 0.292 µM) | 2 (≈ 4.68 µM) | 16 (≈ 37.4 µM) | 16 (≈ 37.4 µM) | 16 (≈ 37.4 µM) | 100 | 100 | 97 | 92.5 | Activity [12]: 23.17%; Activity [13]: 41.99%; Activity [14]: 9.56%; Activity [15]: 13.26%; Activity [16]: 3.04 to 5.85%
5 | OC(Cn1cncn1)(Cn1cncn1)c1ccc(F)cc1F [FLUCONAZOLE] | > 64 | 0.5 (≈ 1.63 µM) | 2 (≈ 6.53 µM) | 0.5 (≈ 1.63 µM) | 4 (≈ 13.1 µM) | 2 (≈ 6.53 µM) | > 64 | > 64 | > 64 | > 64 | 100 | 99.1 | 95.7 | 95.3 | Activity [17]: 16.74%; Activity [18]: 63%; Activity [19]: 4.27%; Activity [20]: 5.15%; Activity [21]: 1.54 to 5.07%
